According to ChEMBL document CHEMBL2163287, “Nitro seco analogues of the duocarmycins containing sulfonate leaving groups as hypoxia-activated prodrugs for cancer therapy” (J Med Chem, 2012):

Tests used:
HT-29 [1] = assay: Cytotoxicity against human HT-29 cells under oxic condition assessed as inhibition of cell proliferation after 4 hrs by SRB method; assay type: functional, cell-based; conditions: HT-29, 4 h
Method in brief: (§1)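 Log-phase monolayers were exposed 4 h under 20% O₂ or anoxia (<20 ppm O₂), then stained with sulforhodamine B 5 days later. IC50, interpolated as the concentration reducing cell density to 50% of same-plate controls, is given as mean of 3−9 experiments. HCR = IC50(oxic)/IC50(hypoxic), taken as the mean of intraexperiment ratios from 3−6 experiments.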

SiHa [2] = assay: Cytotoxicity against human SiHa cells under oxic condition assessed as inhibition of cell proliferation after 4 hrs; assay type: functional, cell-based
Method in brief: (§2)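 Log-phase monolayers were exposed to drug for 4 h, aerobic (20% O2) for line 5 and anoxic (<20 ppm O2) for line 4. Cell density was read by sulforhodamine B staining 5 days later. IC50 was interpolated as the concentration reducing density to 50% of same-plate controls; mean ± SEM of 3–9 experiments.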

HT-29 [3] = assay: Cytotoxicity against human HT-29 cells under hypoxic condition assessed as inhibition of cell proliferation after 4 hrs by SRB method; assay type: functional, cell-based; conditions: HT-29, 4 h; method in brief: as §1
SiHa [4] = assay: Cytotoxicity against human SiHa cells under hypoxic condition assessed as inhibition of cell proliferation after 4 hrs; assay type: functional, cell-based; method in brief: as §2
HT-29 [5] = assay: Ratio of IC50 for human HT-29 cells under oxic condition to IC50 for human HT-29 cells under hypoxic condition; assay type: functional; method in brief: as §1
SiHa [6] = assay: Antitumor activity against human SiHa cells xenografted in immunocompromized gamma irradiated mouse assessed as number of colony forming cells per gram of tumor tissue at 42 umol/kg, iv tumor excised post 18 hrs followed by culturing for 14 days; assay type: functional
Method in brief: (§3)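 SiHa tumours grown subcutaneously in male mice from 10⁷ cultured cells; randomized at 8−10 mm mean diameter. Compound in phosphate-buffered saline with 4 equiv sodium bicarbonate, given via tail vein at the stated dose, alone or 5 min after 15 Gy whole-body cobalt-60 γ irradiation. Tumours excised 18 h after dosing, cells cultured 14 days for clonogens. Groups of 3 (drug alone) or 5 (radiation + drug).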

SiHa [7] = assay: Antitumor activity against human SiHa cells xenografted in immunocompromized mouse assessed as number of colony forming cells per gram of tumor tissue at 42 umol/kg, iv tumor excised post 18 hrs followed by culturing for 14 days; assay type: functional; method in brief: as §3
SiHa [8] = assay: Antitumor activity against human SiHa cells xenografted in immunocompromized gamma irradiated mouse assessed as log cell kill at 42 umol/kg, iv tumor excised post 18 hrs followed by culturing for 14 days under hypoxic condition; assay type: functional
Method in brief: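 Male immunocompromised mice bearing subcutaneous tumours (10^7 cultured cells), randomized at 8–10 mm mean diameter. Compound in PBS with 4 equiv sodium bicarbonate given iv (tail vein), alone or 5 min after 15 Gy whole-body cobalt-60 γ-irradiation, which sterilizes oxygenated cells. Tumours excised 18 h after dosing and plated for clonogens for 14 days. n = 3 (vehicle or compound alone) or 5 (irradiated groups).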

NCI-H460 = assay: Toxicity in human H460 cells xenografted immunocompromized mouse at 75 umol/kg, iv; conditions: in vivo

| SMILES | IC50 (HT-29 [1]) | IC50 (SiHa [2]) | IC50 (HT-29 [3]) | IC50 (SiHa [4]) | Ratio IC50 (HT-29 [5]) | log10cfu (SiHa [6]) | log10cfu (SiHa [7]) | LCK (SiHa [8]) | Activity (NCI-H460) |
| --- | --- | --- | --- | --- | --- | --- | --- | --- | --- |
| CN(C)CCOc1ccc2[nH]c(C(=O)N3CC(CCl)c4c3cc([N+](=O)[O-])c3cc(C(=O)NCCO)ccc43)cc2c1 (centres undefined) | 12000 nM | 4200 nM | 110 nM | 240 nM | 485 | – | – | – | – |
| COc1cc2cc(C(=O)N3CC(COS(C)(=O)=O)c4c3cc([N+](=O)[O-])c3cc(S(=O)(=O)NCCO)ccc43)[nH]c2c(OC)c1OC (centres undefined) | 14000 nM | 6300 nM | 14000 nM | 2100 nM | 8.6 | – | – | – | – |
| COc1cc2cc(C(=O)N3CC(COS(=O)(=O)Cc4ccccc4)c4c3cc([N+](=O)[O-])c3cc(C#N)ccc43)[nH]c2c(OC)c1OC (centres undefined) | 2600 nM | 650 nM | 43 nM | 26 nM | 94 | – | – | – | – |
| COc1ccc(/C=C/C(=O)N2CC(COS(C)(=O)=O)c3c2cc([N+](=O)[O-])c2cc(S(=O)(=O)NCCO)ccc32)cc1 (centres undefined) | 26000 nM | 11000 nM | 4100 nM | 320 nM | 31 | – | – | – | – |
| CN(C)CCOc1ccc2[nH]c(C(=O)N3CC(COS(=O)(=O)Cc4ccccc4)c4c3cc([N+](=O)[O-])c3cc(S(N)(=O)=O)ccc43)cc2c1 (centres undefined) | 1600 nM | 370 nM | 90 nM | 45 nM | 18 | – | – | – | – |
| COc1cc2cc(C(=O)N3CC(COS(=O)(=O)Cc4ccccc4)c4c3cc([N+](=O)[O-])c3cc(S(=O)(=O)NCCOP(=O)(O)O)ccc43)[nH]c2c(OC)c1OC (centres undefined) | – | – | – | – | – | 2.39 | 6.53 | 2.71 | – |
| COc1cc2cc(C(=O)N3CC(COS(=O)(=O)Cc4ccccc4)c4c3cc([N+](=O)[O-])c3cc(S(=O)(=O)NCCO)ccc43)[nH]c2c(OC)c1OC (centres undefined) | 8400 nM | 940 nM | 360 nM | 110 nM | 23 | – | – | – | – |
| COc1cc2cc(C(=O)N3CC(CCl)c4c3cc([N+](=O)[O-])c3cc(C(=O)NCCO)ccc43)[nH]c2c(OC)c1OC (centres undefined) | 5700 nM | – | 3200 nM | – | 1.7 | – | – | – | – |
| COc1ccc(/C=C/C(=O)N2CC(COS(=O)(=O)Cc3ccccc3)c3c2cc([N+](=O)[O-])c2cc(S(=O)(=O)NCCO)ccc32)cc1 (centres undefined) | 47000 nM | 7300 nM | 950 nM | 370 nM | 50 | – | – | – | – |
| NC(=O)c1ccc2c3c(cc([N+](=O)[O-])c2c1)N(C(=O)c1cc2cc(OCCOP(=O)(O)O)ccc2[nH]1)CC3COS(=O)(=O)Cc1ccccc1 (centres undefined) | – | – | – | – | – | 5.09 | 6.91 | 0.37 | Non-toxic |
| COc1ccc(/C=C/C(=O)N2CC(COS(=O)(=O)Cc3ccccc3)c3c2cc([N+](=O)[O-])c2cc(S(=O)(=O)NCCOP(=O)(O)O)ccc32)cc1 (centres undefined) | – | – | – | – | – | 4.32 | 6.74 | 0.78 | – |
| O=C(c1cc2cc(OCCN3CCOCC3)ccc2[nH]1)N1CC(COS(=O)(=O)Cc2ccccc2)c2c1cc([N+](=O)[O-])c1cc(S(=O)(=O)NCCO)ccc21 (centres undefined) | 50000 nM | 23000 nM | > 20000 nM | 39 nM | <2.5 | – | – | – | – |
| CN(C)CCOc1ccc2[nH]c(C(=O)N3CC(COS(=O)(=O)Cc4ccccc4)c4c3cc([N+](=O)[O-])c3cc(S(=O)(=O)NCCOP(=O)(O)O)ccc43)cc2c1 (centres undefined) | – | – | – | – | – | 4.92 | 6.92 | 0.18 | – |
| CN(C)CCOc1ccc2[nH]c(C(=O)N3CC(COS(=O)(=O)Cc4ccccc4)c4c3cc([N+](=O)[O-])c3cc(C(N)=O)ccc43)cc2c1 (centres undefined) | 2200 nM | 530 nM | 38 nM | 120 nM | 58 | – | – | – | – |
| CN(C)CCOc1ccc2[nH]c(C(=O)N3CC(COS(=O)(=O)Cc4ccccc4)c4c3cc([N+](=O)[O-])c3cc(C(=O)NCCOP(=O)(O)O)ccc43)cc2c1 (centres undefined) | – | – | – | – | – | 4.42 | 6.92 | 0.98 | Non-toxic |
| CN(C)CCOc1ccc2[nH]c(C(=O)N3CC(CCl)c4c3cc([N+](=O)[O-])c3cc(C(=O)NCCOP(=O)(O)O)ccc43)cc2c1 (centres undefined) | – | – | – | – | – | 3.11 | 6.56 | 2.21 | – |
| CN(C)CCOc1ccc2[nH]c(C(=O)N3CC(COS(=O)(=O)Cc4ccccc4)c4c3cc([N+](=O)[O-])c3cc(S(=O)(=O)NCCO)ccc43)cc2c1 (centres undefined) | 38000 nM | 4500 nM | 3900 nM | 55 nM | 9.7 | – | – | – | – |
| COc1cc2cc(C(=O)N3CC(COS(=O)(=O)Cc4ccccc4)c4c3cc([N+](=O)[O-])c3cc(C(=O)NCCOP(=O)(O)O)ccc43)[nH]c2c(OC)c1OC (centres undefined) | – | – | – | – | – | 3.62 | 6.71 | 1.78 | Non-toxic |
| COc1ccc(/C=C/C(=O)N2CC(COS(C)(=O)=O)c3c2cc([N+](=O)[O-])c2cc(S(=O)(=O)NCCOP(=O)(O)O)ccc32)cc1 (centres undefined) | – | – | – | – | – | 4.75 | 7.09 | 0.71 | Non-toxic |
| COc1cc2cc(C(=O)N3CC(COS(=O)(=O)Cc4ccccc4)c4c3cc([N+](=O)[O-])c3cc(C(=O)NCCO)ccc43)[nH]c2c(OC)c1OC (centres undefined) | 15000 nM | 900 nM | 610 nM | 160 nM | 13 | – | – | – | – |
| N#Cc1ccc2c3c(cc([N+](=O)[O-])c2c1)N(C(=O)c1cc2cc(OCCO)ccc2[nH]1)CC3COS(=O)(=O)Cc1ccccc1 (centres undefined) | 2500 nM | 710 nM | 490 nM | 35 nM | 5.2 | – | – | – | – |
| COc1cc2cc(C(=O)N3CC(CCl)c4c3cc([N+](=O)[O-])c3cc(S(=O)(=O)NCCOP(=O)(O)O)ccc43)[nH]c2c(OC)c1OC (centres undefined) | – | – | – | – | – | – | – | 0.54 | – |
| CN(C)CCOc1ccc2[nH]c(C(=O)N3CC(COS(C)(=O)=O)c4c3cc([N+](=O)[O-])c3cc(S(=O)(=O)NCCOP(=O)(O)O)ccc43)cc2c1 (centres undefined) | – | – | – | – | – | 4.65 | 7.18 | 0.33 | Non-toxic |
| CN(C)CCOc1ccc2[nH]c(C(=O)N3CC(COS(C)(=O)=O)c4c3cc([N+](=O)[O-])c3cc(S(=O)(=O)NCCO)ccc43)cc2c1 (centres undefined) | 13000 nM | 4100 nM | 2200 nM | 380 nM | 7.4 | – | – | – | – |
| O=C(c1cc2cc(OCCN3CCOCC3)ccc2[nH]1)N1CC(COS(=O)(=O)Cc2ccccc2)c2c1cc([N+](=O)[O-])c1cc(S(=O)(=O)NCCOP(=O)(O)O)ccc21 (centres undefined) | – | – | – | – | – | 4.76 | 7.08 | 0.34 | – |
